From ChEMBL document CHEMBL1138555, “N-acylated and N,N'-diacylated imidazolidine-2-thione derivatives and N,N'-diacylated tetrahydropyrimidine-2(1H)-thione analogues: synthesis and antiproliferative activity” (Eur J Med Chem, 2009)
Activity calls are given as the source filed them. No cut-off for these calls is given here.

Key:
[1] = system: Human immunodeficiency virus 1; test: Antiviral activity against HIV1 in human MT4 cells assessed as prevention of virus-induced cytopathogenicity; format: functional, organism-based
In short: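 MT-4 cells, 1 × 10⁴ per well, with serial compound dilutions from a 100 mM DMSO stock. Infected with HIV-1 at 100 CCID50. Four-day incubation at 37 °C, then viable cells measured by MTT. Read-out is inhibition of virus-induced cytopathogenicity, assessed at non-cytotoxic concentrations.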

U-251 = test: Growth inhibition of human U251 cells after 48 hrs by sulforhodamine B assay; format: functional; settings: U-251, 48 h
In short: (§1)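 NCI in vitro panel screen. Compounds tested at five 10-fold dilutions, 10^-4 to 10^-8 M. Cells in 96-well plates were exposed for the last 48 h of a 72 h incubation. Viability/growth was read by sulforhodamine B protein assay. GI50 is the concentration giving 50% growth inhibition. Values beyond the tested range are reported as greater or less than the maximum or minimum concentration.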

M14 = test: Growth inhibition of human M14 cells after 48 hrs by sulforhodamine B assay; format: functional; settings: M14, 48 h
In short: (§2)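 NCI screen panel. Five 10-fold concentrations from 10^-4 to 10^-8 M. Exposure for the last 48 h of a 72 h incubation. Growth estimated by sulforhodamine B protein assay. GI50 is the concentration giving 50% growth inhibition. Where that level was not reached or was exceeded, the value is given as above or below the highest or lowest concentration tested.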

MDA-MB-231 = test: Growth inhibition of human MDA-MB-231 cells after 48 hrs by sulforhodamine B assay; format: functional; settings: MDA-MB-231, 48 h; in short: as §2
[2] = Growth inhibition of human […] cells after 48 hrs by sulforhodamine B assay; format: functional; in short: as §2
EKVX = test: Growth inhibition of human EKVX cells after 48 hrs by sulforhodamine B assay; format: functional; in short: as §2
HOP-92 = test: Growth inhibition of human HOP92 cells after 48 hrs by sulforhodamine B assay; format: functional; settings: HOP-92, 48 h; in short: as §2
MCF7 = test: Growth inhibition of human MCF7 cells after 48 hrs by sulforhodamine B assay; format: functional; settings: MCF7, 48 h; in short: as §2
HCT-116 = test: Growth inhibition of human HCT116 cells after 48 hrs by sulforhodamine B assay; format: functional; settings: HCT-116, 48 h; in short: as §2
SK-MEL-5 = test: Growth inhibition of human SK-MEL-5 cells after 48 hrs by sulforhodamine B assay; format: functional; settings: SK-MEL-5, 48 h; in short: as §2
786-0 = test: Growth inhibition of human 786-0 cells after 48 hrs by sulforhodamine B assay; format: functional; settings: 786-0, 48 h; in short: as §2
NCI-H322M = test: Growth inhibition of human NCI-H322M cells after 48 hrs by sulforhodamine B assay; format: functional; in short: as §2
SK-OV-3 = test: Growth inhibition of human SKOV3 cells after 48 hrs by sulforhodamine B assay; format: functional; settings: SK-OV-3, 48 h; in short: as §2
SK-MEL-28 = test: Growth inhibition of human SK-MEL-28 cells after 48 hrs by sulforhodamine B assay; format: functional; settings: SK-MEL-28, 48 h; in short: as §2
DU-145 = test: Growth inhibition of human DU145 cells after 48 hrs by sulforhodamine B assay; format: functional; settings: DU-145, 48 h; in short: as §2
BT-549 = test: Growth inhibition of human BT549 cells after 48 hrs by sulforhodamine B assay; format: functional; settings: BT-549, 48 h; in short: as §2
SF-268 = test: Growth inhibition of human SF268 cells after 48 hrs by sulforhodamine B assay; format: functional; settings: SF-268, 48 h; in short: as §2
K562 = test: Growth inhibition of human K562 cells after 48 hrs by sulforhodamine B assay; format: functional; settings: K562, 48 h; in short: as §2
UO-31 = test: Growth inhibition of human UO31 cells after 48 hrs by sulforhodamine B assay; format: functional; settings: UO-31, 48 h; in short: as §1
SNB-75 = test: Growth inhibition of human SNB75 cells after 48 hrs by sulforhodamine B assay; format: functional; settings: SNB-75, 48 h; in short: as §1
T47D = test: Growth inhibition of human T47D cells after 48 hrs by sulforhodamine B assay; format: functional; in short: as §1
SN12C = test: Growth inhibition of human SN12C cells after 48 hrs by sulforhodamine B assay; format: functional; in short: as §1
OVCAR-3 = test: Growth inhibition of human OVCAR-3 cells after 48 hrs by sulforhodamine B assay; format: functional; settings: OVCAR-3, 48 h; in short: as §2
SR = test: Growth inhibition of human SR cells after 48 hrs by sulforhodamine B assay; format: functional; in short: as §1
SF-539 = test: Growth inhibition of human SF539 cells after 48 hrs by sulforhodamine B assay; format: functional; settings: SF-539, 48 h; in short: as §2
LOX IMVI = test: Growth inhibition of human LOXIMVI cells after 48 hrs by sulforhodamine B assay; format: functional; in short: as §2
RXF 393 = test: Growth inhibition of human RXF393 cells after 48 hrs by sulforhodamine B assay; format: functional; settings: RXF 393, 48 h; in short: as §2
SK-MEL-2 = test: Growth inhibition of human SK-MEL-2 cells after 48 hrs by sulforhodamine B assay; format: functional; settings: SK-MEL-2, 48 h; in short: as §2
HT-29 = test: Growth inhibition of human HT-29 cells after 48 hrs by sulforhodamine B assay; format: functional; settings: HT-29, 48 h; in short: as §2
OVCAR-4 = test: Growth inhibition of human OVCAR4 cells after 48 hrs by sulforhodamine B assay; format: functional; settings: OVCAR-4, 48 h; in short: as §2
COLO 205 = test: Growth inhibition of human COLO205 cells after 48 hrs by sulforhodamine B assay; format: functional; settings: COLO 205, 48 h; in short: as §2
HOP-62 = test: Growth inhibition of human HOP62 cells after 48 hrs by sulforhodamine B assay; format: functional; settings: HOP-62, 48 h; in short: as §2
HL-60(TB) = test: Growth inhibition of human HL-60(TB) cells after 48 hrs by sulforhodamine B assay; format: functional; settings: HL-60, 48 h
In short: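 NCI 60-cell-line screen protocol: cells exposed to compound at five 10-fold dilutions from 10^-4 to 10^-8 M for the last 48 h of a 72 h incubation. Sulforhodamine B protein assay estimated viability/growth. GI50 (50% growth inhibition) derived; where not reached or exceeded, reported as greater or less than the highest or lowest concentration tested.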

IGROV-1 = test: Growth inhibition of human IGROV1 cells after 48 hrs by sulforhodamine B assay; format: functional; settings: IGROV-1, 48 h; in short: as §2
KM12 = test: Growth inhibition of human KM12 cells after 48 hrs by sulforhodamine B assay; format: functional; settings: KM12, 48 h; in short: as §2
UACC-62 = test: Growth inhibition of human UACC62 cells after 48 hrs by sulforhodamine B assay; format: functional; settings: UACC-62, 48 h; in short: as §1
Malme-3M = test: Growth inhibition of human MALME-3M cells after 48 hrs by sulforhodamine B assay; format: functional; in short: as §2
NCI-H23 = test: Growth inhibition of human NCI-H23 cells after 48 hrs by sulforhodamine B assay; format: functional; settings: NCI-H23, 48 h; in short: as §2
A549 = test: Growth inhibition of human A549 cells after 48 hrs by sulforhodamine B assay; format: functional; settings: A549, 48 h; in short: as §2
HCT-15 = test: Growth inhibition of human HCT15 cells after 48 hrs by sulforhodamine B assay; format: functional; settings: HCT-15, 48 h; in short: as §2
OVCAR-8 = test: Growth inhibition of human OVCAR8 cells after 48 hrs by sulforhodamine B assay; format: functional; settings: OVCAR-8, 48 h; in short: as §2
MT4 = test: Antiproliferative activity against human MT4 cells assessed as reduction of growth by MTT assay; format: functional, cell-based
In short: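 MT-4 lymphoblastoid T cells (ATCC) in RPMI 1640 with 10% FCS, penicillin/streptomycin, checked for mycoplasma. 1 × 10⁴ mock-infected cells per well with serial dilutions from a 100 mM DMSO stock. Incubated 4 days at 37 °C, viable cells counted by MTT. IC50 versus untreated controls by linear regression. Mean of three separate experiments.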

MOLT-4 = test: Growth inhibition of human MOLT4 cells after 48 hrs by sulforhodamine B assay; format: functional; settings: MOLT-4, 48 h; in short: as §2
CCRF-CEM = test: Growth inhibition of human CCRF-CEM cells after 48 hrs by sulforhodamine B assay; format: functional; in short: as §2
NCI-H522 = test: Growth inhibition of human NCI-H522 cells after 48 hrs by sulforhodamine B assay; format: functional; settings: NCI-H522, 48 h; in short: as §2
CAKI-1 = test: Growth inhibition of human Caki1 cells after 48 hrs by sulforhodamine B assay; format: functional; settings: CAKI-1, 48 h; in short: as §2
NCI-H460 = test: Growth inhibition of human NCI-H460 cells after 48 hrs by sulforhodamine B assay; format: functional; settings: NCI-H460, 48 h; in short: as §2
ACHN = test: Growth inhibition of human ACHN cells after 48 hrs by sulforhodamine B assay; format: functional; in short: as §2
SNB-19 = test: Growth inhibition of human SNB19 cells after 48 hrs by sulforhodamine B assay; format: functional; settings: SNB-19, 48 h; in short: as §1
TK-10 = test: Growth inhibition of human TK10 cells after 48 hrs by sulforhodamine B assay; format: functional; settings: TK-10, 48 h; in short: as §1
PC-3 = test: Growth inhibition of human PC3 cells after 48 hrs by sulforhodamine B assay; format: functional; settings: PC-3, 48 h; in short: as §2
MDA-MB-435 = test: Growth inhibition of human MDA-MB-435 cells after 48 hrs by sulforhodamine B assay; format: functional; settings: MDA-MB-435, 48 h; in short: as §2
SW-620 = test: Growth inhibition of human SW620 cells after 48 hrs by sulforhodamine B assay; format: functional; settings: SW-620, 48 h; in short: as §1
SF-295 = test: Growth inhibition of human SF295 cells after 48 hrs by sulforhodamine B assay; format: functional; settings: SF-295, 48 h; in short: as §2

CC(=O)C(=CN1CCNC1=S)C(C)=O
Activity [1]: inactive

N#C/C(=C\N1CCN(C(=O)c2ccco2)C1=S)C(=O)c1ccccc1
GI50 (U-251): 17 µM | GI50 (M14): 14.9 µM | GI50 (MDA-MB-231): 13.7 µM | GI50 [2]: 5.6 µM | GI50 (EKVX): 17.8 µM | GI50 (HOP-92): 26.9 µM | GI50 (MCF7): 4.5 µM | GI50 (HCT-116): 9.1 µM | GI50 (SK-MEL-5): 8.3 µM | GI50 (786-0): 16.1 µM | GI50 (NCI-H322M): 23.4 µM | GI50 (SK-OV-3): 37.4 µM | GI50 (SK-MEL-28): 28 µM | GI50 (DU-145): 5 µM | GI50 (BT-549): 7.8 µM | GI50 (SF-268): 31.2 µM | GI50 (K562): 5.5 µM | GI50 (UO-31): 10.2 µM | GI50 (SNB-75): 68.2 µM | GI50 (T47D): 7.2 µM | GI50 (SN12C): 8.6 µM | GI50 (OVCAR-3): 18.2 µM | GI50 (SR): 2.8 µM | GI50 (SF-539): 2.2 µM | GI50 (LOX IMVI): 17.9 µM | GI50 (RXF 393): 4.1 µM | GI50 (SK-MEL-2): 3.7 µM | GI50 (HT-29): 30.5 µM | GI50 (OVCAR-4): 29.8 µM | GI50 (COLO 205): 23.2 µM | GI50 (HOP-62): 22 µM | GI50 (HL-60(TB)): 31.5 µM | GI50 (IGROV-1): 19.4 µM | GI50 (KM12): 6.5 µM | GI50 (UACC-62): 12.9 µM | GI50 (Malme-3M): 30.7 µM | GI50 (NCI-H23): 15.2 µM | GI50 (A549): 22 µM | GI50 (HCT-15): 5.7 µM | GI50 (OVCAR-8): 25.4 µM | IC50 (MT4): 3 µM | GI50 (MOLT-4): 43.7 µM | GI50 (CCRF-CEM): 41.9 µM | GI50 (NCI-H522): 3.7 µM | GI50 (CAKI-1): 12.5 µM | GI50 (NCI-H460): 9.5 µM | GI50 (ACHN): 16.6 µM | GI50 (SNB-19): 39.7 µM | GI50 (TK-10): 10.5 µM | GI50 (PC-3): 31.7 µM | GI50 (MDA-MB-435): 11 µM | GI50 (SW-620): 5.9 µM | GI50 (SF-295): 43.6 µM
